As usually defined, the inhibition is the change of the read-out against control, counted positive when it falls. As a reminder, the pIC50 is −log10 of the IC50, conventionally taken in molar units.

pIC50: −log10 of the molar value. Active and inactive are the calls of the source. The rule behind the calls is not given here.

In ChEMBL document CHEMBL3632496, “Novel 2-Carbonylbenzo[b]thiophene 1,1-Dioxide Derivatives as Potent Inhibitors of STAT3 Signaling Pathway” (ACS Med Chem Lett, 2015) one finds inhibition and IC50 data, which are given here for eleven compounds.

Proto-oncogene tyrosine-protein kinase Src (Homo sapiens), sequence (P12931 2-536 limits assumed): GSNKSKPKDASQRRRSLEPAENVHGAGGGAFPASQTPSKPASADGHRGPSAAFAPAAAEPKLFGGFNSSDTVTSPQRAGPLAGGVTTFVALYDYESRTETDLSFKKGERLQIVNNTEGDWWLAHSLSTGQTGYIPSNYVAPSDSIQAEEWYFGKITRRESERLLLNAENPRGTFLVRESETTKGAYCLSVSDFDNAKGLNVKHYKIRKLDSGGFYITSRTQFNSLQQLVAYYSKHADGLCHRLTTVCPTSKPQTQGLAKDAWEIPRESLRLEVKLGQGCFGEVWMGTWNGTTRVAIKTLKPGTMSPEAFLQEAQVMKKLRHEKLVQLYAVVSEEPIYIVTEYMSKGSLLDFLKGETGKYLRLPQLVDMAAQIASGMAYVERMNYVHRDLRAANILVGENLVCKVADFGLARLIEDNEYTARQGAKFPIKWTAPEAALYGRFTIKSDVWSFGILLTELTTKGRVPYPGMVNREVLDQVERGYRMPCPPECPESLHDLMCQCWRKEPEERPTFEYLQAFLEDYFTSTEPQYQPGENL

One test has as its target Signal transducer and activator of transcription 3 (Homo sapiens) (UniProt P40763). As to the kind of experiment: Inhibition of STAT3 phosphorylation at Y705 in human MDA-MB-231 cells after 12 hrs by Western blot analysis. In kind it is cell-based.
Conditions: not given
A digest of the protocol:
(§1)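 Cells were exposed for 12 h. Whole-cell lysates were immunoblotted with a Y705-phospho-STAT3-specific antibody and for total STAT3.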
(In general: Immunoblotting shows a protein as a band on a membrane.)
In the case of `O=[N+]([O-])c1ccc2c(c1)S(=O)(=O)C=C2`, the inhibition entry was “Active”.

For `O=C(C1=Cc2cc(Br)ccc2S1(=O)=O)N1CCCCC1`, the inhibition result is “Dose-dependent effect”.

The test system of the next test is MDA-MB-231. As to the kind of experiment: Cytotoxicity against human MDA-MB-231 cells assessed as growth inhibition after 48 hrs by MTT assay. Conditions: MDA-MB-231, 48 h. The format is functional, cell-based. In general terms: Tetrazolium dyes change colour on reduction, which living cells bring about.
On to `Cc1ccc(NC(=O)C2=Cc3c(Br)cccc3S2(=O)=O)cc1`, for which the negative logarithm of the IC50 (pIC50) was 5.61.

Turning to `O=C(NC1CCCCC1)C1=Cc2cc(Br)ccc2S1(=O)=O`, the pIC50 was 5.24.

As for `CC1CCCCN1C(=O)C1=Cc2cc(Br)ccc2S1(=O)=O` (centres undefined), the pIC50 is 6.02.

`O=C(Nc1ccc(Cl)cc1)C1=Cc2c(Br)cccc2S1(=O)=O`: the pIC50 is 5.42.

Turning to `O=C(Nc1ccccc1)C1=Cc2c(Br)cccc2S1(=O)=O`, the negative logarithm of the IC50 (pIC50) is 5.76.

Take `Cc1ccc(OC(=O)C2=Cc3c(Br)cccc3S2(=O)=O)cc1`: the negative logarithm of the IC50 (pIC50) is less than 4.82.

Consider `CC(C)NC(=O)C1=Cc2cc(Br)ccc2S1(=O)=O`, for which the pIC50 is 5.96.

On to `CC1CCCN(C(=O)C2=Cc3cc(Br)ccc3S2(=O)=O)C1` (centres undefined), for which the negative logarithm of the IC50 (pIC50) was 5.97.

For `O=C(Nc1ccccc1)C1=Cc2cc(NC(=O)c3ccccc3)ccc2S1(=O)=O`, the pIC50 was 5.49.

For the compound `O=[N+]([O-])c1ccc2c(c1)S(=O)(=O)C=C2`, the pIC50 was 5.81.

Tested on in another test: not listed separately
As to the kind of experiment: Cytotoxicity against human MDA-MB-435S cells assessed as growth inhibition after 48 hrs by MTT assay. The format is functional, cell-based.
Conditions: not given
With `CC1CCCCN1C(=O)C1=Cc2cc(Br)ccc2S1(=O)=O` (centres undefined), the pIC50 is 6.01.

Regarding `O=C(Nc1ccccc1)C1=Cc2c(Br)cccc2S1(=O)=O`, the pIC50 was 5.86.

For the compound `CC(C)NC(=O)C1=Cc2cc(Br)ccc2S1(=O)=O`, the pIC50 was 6.03.

With `CC1CCCN(C(=O)C2=Cc3cc(Br)ccc3S2(=O)=O)C1` (centres undefined), the negative logarithm of the IC50 (pIC50) was 5.86.

As for `O=[N+]([O-])c1ccc2c(c1)S(=O)(=O)C=C2`, the negative-log IC50 (pIC50) is 5.73.

The next test deals with MCF7. As to the kind of experiment: Cytotoxicity against human MCF7 cells assessed as growth inhibition after 48 hrs by MTT assay. The format is functional, cell-based. Conditions: MCF7, 48 h.
As for `CC1CCCCN1C(=O)C1=Cc2cc(Br)ccc2S1(=O)=O` (centres undefined), the negative logarithm of the IC50 (pIC50) is 6.00.

Take `O=C(Nc1ccccc1)C1=Cc2c(Br)cccc2S1(=O)=O`: the pIC50 was 5.76.

For the compound `CC(C)NC(=O)C1=Cc2cc(Br)ccc2S1(=O)=O`, the negative-log IC50 (pIC50) was 5.91.

Consider `CC1CCCN(C(=O)C2=Cc3cc(Br)ccc3S2(=O)=O)C1` (centres undefined), for which the negative logarithm of the IC50 (pIC50) is 5.90.

Take `O=[N+]([O-])c1ccc2c(c1)S(=O)(=O)C=C2`: the negative-log IC50 (pIC50) is 5.67.

The test system of another test is DU-145. As to the kind of experiment: Cytotoxicity against human DU145 cells assessed as growth inhibition after 48 hrs by MTT assay. In kind it is functional, cell-based. Conditions: DU-145, 48 h.
`Cc1ccc(NC(=O)C2=Cc3c(Br)cccc3S2(=O)=O)cc1`: the pIC50 is 5.52.

Take `O=C(NC1CCCCC1)C1=Cc2cc(Br)ccc2S1(=O)=O`: the negative logarithm of the IC50 (pIC50) is 5.24.

`CC1CCCCN1C(=O)C1=Cc2cc(Br)ccc2S1(=O)=O` (centres undefined): the negative logarithm of the IC50 (pIC50) is 6.01.

Regarding `O=C(Nc1ccc(Cl)cc1)C1=Cc2c(Br)cccc2S1(=O)=O`, the pIC50 is 5.20.

For the compound `O=C(Nc1ccccc1)C1=Cc2c(Br)cccc2S1(=O)=O`, the negative logarithm of the IC50 (pIC50) is 5.58.

Regarding `Cc1ccc(OC(=O)C2=Cc3c(Br)cccc3S2(=O)=O)cc1`, the pIC50 was less than 4.82.

For the compound `CC(C)NC(=O)C1=Cc2cc(Br)ccc2S1(=O)=O`, the negative-log IC50 (pIC50) was 5.66.

As to `CC1CCCN(C(=O)C2=Cc3cc(Br)ccc3S2(=O)=O)C1` (centres undefined), the negative logarithm of the IC50 (pIC50) is 5.85.

Take `O=C(Nc1ccccc1)C1=Cc2cc(NC(=O)c3ccccc3)ccc2S1(=O)=O`: the pIC50 is 5.21.

Take `O=[N+]([O-])c1ccc2c(c1)S(=O)(=O)C=C2`: the pIC50 is 5.60.

Tested on in another test: not listed separately
Put plainly: Cytotoxicity against human PANC1 cells assessed as growth inhibition after 48 hrs by MTT assay. Conditions: PANC-1, 48 h. In kind it is functional, cell-based.
With `CC1CCCCN1C(=O)C1=Cc2cc(Br)ccc2S1(=O)=O` (centres undefined), the pIC50 was 5.67.

For `O=C(Nc1ccccc1)C1=Cc2c(Br)cccc2S1(=O)=O`, the pIC50 was 5.18.

In the case of `CC(C)NC(=O)C1=Cc2cc(Br)ccc2S1(=O)=O`, the pIC50 was 5.30.

Take `CC1CCCN(C(=O)C2=Cc3cc(Br)ccc3S2(=O)=O)C1` (centres undefined): the pIC50 is 5.53.

As to `O=[N+]([O-])c1ccc2c(c1)S(=O)(=O)C=C2`, the pIC50 is 5.54.

A further test has as its system A549. As to the kind of experiment: Cytotoxicity against human A549 cells assessed as growth inhibition after 48 hrs by MTT assay. In kind it is functional, cell-based. Conditions: A549, 48 h.
Turning to `CC1CCCCN1C(=O)C1=Cc2cc(Br)ccc2S1(=O)=O` (centres undefined), the pIC50 is 5.89.

For the compound `O=C(Nc1ccccc1)C1=Cc2c(Br)cccc2S1(=O)=O`, the pIC50 was 5.39.

As for `CC(C)NC(=O)C1=Cc2cc(Br)ccc2S1(=O)=O`, the negative logarithm of the IC50 (pIC50) is 5.53.

Consider `CC1CCCN(C(=O)C2=Cc3cc(Br)ccc3S2(=O)=O)C1` (centres undefined), for which the negative-log IC50 (pIC50) was 5.71.

As for `O=[N+]([O-])c1ccc2c(c1)S(=O)(=O)C=C2`, the pIC50 is 5.60.

The next test deals with SMMC-7721. As to the kind of experiment: Cytotoxicity against human SMMC7721 cells assessed as growth inhibition after 48 hrs by MTT assay. In kind it is functional, cell-based. The following applies: SMMC-7721, 48 h.
As for `O=C(Nc1ccccc1)C1=Cc2c(Br)cccc2S1(=O)=O`, the negative logarithm of the IC50 (pIC50) was 5.62.

As to `CC(C)NC(=O)C1=Cc2cc(Br)ccc2S1(=O)=O`, the pIC50 was 5.62.

Tested on in the next test: not listed separately
Put plainly: Cytotoxicity against human HL-7702 cells assessed as growth inhibition after 48 hrs by MTT assay. The format is cell-based. Conditions: L02, 48 h.
As to `O=C(Nc1ccccc1)C1=Cc2c(Br)cccc2S1(=O)=O`, the negative-log IC50 (pIC50) was 4.82.

`CC(C)NC(=O)C1=Cc2cc(Br)ccc2S1(=O)=O`: the pIC50 was 4.82.

The target of the next test is Signal transducer and activator of transcription 3 (Homo sapiens) (UniProt P40763). As to the kind of experiment: Inhibition of STAT3-mediated luciferase activity in human HeLa cells after 12 hrs by luminescence assay. The format is cell-based.
Signal transducer and activator of transcription 3 (Homo sapiens), sequence (P40763 whole entry): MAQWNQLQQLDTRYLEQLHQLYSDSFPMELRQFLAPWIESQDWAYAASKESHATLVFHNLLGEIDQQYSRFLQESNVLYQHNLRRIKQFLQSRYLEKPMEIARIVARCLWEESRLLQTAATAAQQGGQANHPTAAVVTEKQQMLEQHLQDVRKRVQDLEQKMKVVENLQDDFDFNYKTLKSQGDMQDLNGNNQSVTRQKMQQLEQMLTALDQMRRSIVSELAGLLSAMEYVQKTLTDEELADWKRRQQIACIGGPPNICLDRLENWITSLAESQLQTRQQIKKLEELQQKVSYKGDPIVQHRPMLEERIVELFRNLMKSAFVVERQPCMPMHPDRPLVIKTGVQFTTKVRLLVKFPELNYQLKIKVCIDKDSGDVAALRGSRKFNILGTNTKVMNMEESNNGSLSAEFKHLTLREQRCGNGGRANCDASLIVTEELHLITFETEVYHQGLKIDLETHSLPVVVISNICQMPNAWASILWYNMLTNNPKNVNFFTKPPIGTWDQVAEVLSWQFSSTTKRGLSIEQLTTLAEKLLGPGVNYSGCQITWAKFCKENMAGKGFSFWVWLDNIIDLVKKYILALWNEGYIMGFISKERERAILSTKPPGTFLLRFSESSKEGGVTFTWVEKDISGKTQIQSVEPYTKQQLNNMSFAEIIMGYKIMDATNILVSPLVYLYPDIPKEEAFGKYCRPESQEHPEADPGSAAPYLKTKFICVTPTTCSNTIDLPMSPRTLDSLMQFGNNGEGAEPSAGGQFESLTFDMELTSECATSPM
Conditions: not given
A digest of the protocol:
(§2)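 HeLa cells, which have constitutive STAT3, were transfected with a STAT3-dependent dual luciferase reporter. Reporter luminescence was measured after compound exposure. Values are mean ± SD of triplicate experiments and are compared with vehicle-treated control.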
In the case of `O=C(C1=Cc2cc(Br)ccc2S1(=O)=O)N1CCCCC1`, the inhibition entry was “Dose-dependent effect”.

For the next test the target is unchanged. As to the kind of experiment: Inhibition of STAT3-mediated luciferase activity in human HeLa cells at 2 uM after 12 hrs by luminescence assay relative to control. The format is cell-based.
Conditions: not given
A digest of the protocol:
as §2
For `O=C(C1=Cc2cc(Br)ccc2S1(=O)=O)N1CCCCC1`, the inhibition came to 14%.

The target is the same in a further test. Put plainly: Inhibition of STAT3-mediated luciferase activity in human HeLa cells at 4 uM after 12 hrs by luminescence assay relative to control. The format is cell-based.
Conditions: not given
A digest of the protocol:
as §2
Turning to `O=[N+]([O-])c1ccc2c(c1)S(=O)(=O)C=C2`, the inhibition came to 36%.

Take `O=C(C1=Cc2cc(Br)ccc2S1(=O)=O)N1CCCCC1`: the inhibition came out at 48%.

A further test has the same target. As to the kind of experiment: Inhibition of STAT3 phosphorylation at Y705 in human MDA-MB-435S cells after 12 hrs by Western blot analysis. In kind it is cell-based.
Conditions: not given
A digest of the protocol: as §1
`O=[N+]([O-])c1ccc2c(c1)S(=O)(=O)C=C2`: the inhibition entry is “Active”.

For the compound `O=C(C1=Cc2cc(Br)ccc2S1(=O)=O)N1CCCCC1`, the inhibition entry was “Dose-dependent effect”.

For the next test the target is unchanged. As to the kind of experiment: Inhibition of STAT3 phosphorylation at Y705 in human MCF7 cells after 12 hrs by Western blot analysis. In kind it is cell-based.
Conditions: not given
A digest of the protocol:
as §1
On to `O=[N+]([O-])c1ccc2c(c1)S(=O)(=O)C=C2`, for which the inhibition entry was “Active”.

With `O=C(C1=Cc2cc(Br)ccc2S1(=O)=O)N1CCCCC1`, the inhibition result was “Dose-dependent effect”.

A further test concerns the target Proto-oncogene tyrosine-protein kinase Src (Homo sapiens) (UniProt P12931). As to the kind of experiment: Inhibition of Src phosphorylation in human MDA-MB-231 cells at 1 to 4 uM after 12 hrs by Western blot analysis.
Conditions: not given
The format is cell-based.
On to `O=C(C1=Cc2cc(Br)ccc2S1(=O)=O)N1CCCCC1`, for which the inhibition entry was “inactive”.

Another test deals with Mitogen-activated protein kinase; ERK1/ERK2 (Homo sapiens) (UniProt P27361+P28482). Put plainly: Inhibition of ERK1/2 phosphorylation in human MDA-MB-231 cells at 1 to 4 uM after 12 hrs by Western blot analysis. The format is cell-based.
Mitogen-activated protein kinase; ERK1/ERK2 (Homo sapiens), sequence (P27361 whole entry, looked up): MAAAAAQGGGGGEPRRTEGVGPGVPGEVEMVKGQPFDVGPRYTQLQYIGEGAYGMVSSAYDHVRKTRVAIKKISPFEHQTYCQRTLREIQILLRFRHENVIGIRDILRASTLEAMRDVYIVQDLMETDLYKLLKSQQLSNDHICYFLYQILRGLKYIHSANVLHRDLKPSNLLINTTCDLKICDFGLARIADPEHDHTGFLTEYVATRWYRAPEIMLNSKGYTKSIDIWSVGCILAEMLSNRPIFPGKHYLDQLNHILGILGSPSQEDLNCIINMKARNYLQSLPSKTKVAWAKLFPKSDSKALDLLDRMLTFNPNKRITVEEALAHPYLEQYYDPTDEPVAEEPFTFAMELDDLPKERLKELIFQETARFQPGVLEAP
Mitogen-activated protein kinase; ERK1/ERK2 (Homo sapiens), sequence (P28482 whole entry, looked up): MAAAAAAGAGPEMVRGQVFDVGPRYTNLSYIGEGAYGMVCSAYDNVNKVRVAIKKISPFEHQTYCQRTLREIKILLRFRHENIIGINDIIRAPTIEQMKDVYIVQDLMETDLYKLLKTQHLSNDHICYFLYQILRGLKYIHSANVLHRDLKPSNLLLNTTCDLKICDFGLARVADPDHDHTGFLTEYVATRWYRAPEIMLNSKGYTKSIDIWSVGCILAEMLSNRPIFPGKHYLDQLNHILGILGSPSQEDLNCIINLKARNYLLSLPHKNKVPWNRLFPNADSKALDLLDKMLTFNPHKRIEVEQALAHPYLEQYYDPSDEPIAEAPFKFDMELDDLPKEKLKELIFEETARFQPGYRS
Conditions: not given
For the compound `O=C(C1=Cc2cc(Br)ccc2S1(=O)=O)N1CCCCC1`, the inhibition entry was “inactive”.

A further test addresses Serine/threonine-protein kinase mTOR (Homo sapiens) (UniProt P42345). Put plainly: Inhibition of mTOR phosphorylation in human MDA-MB-231 cells at 1 to 4 uM after 12 hrs by Western blot analysis. In kind it is cell-based.
Conditions: not given
In the case of `O=C(C1=Cc2cc(Br)ccc2S1(=O)=O)N1CCCCC1`, the inhibition entry was “inactive”.

The next test addresses Signal transducer and activator of transcription 3 (Homo sapiens) (UniProt P40763). As to the kind of experiment: Inhibition of IL-6-induced STAT3 phosphorylation in overnight starved human MDA-MB-231 cells preincubated for 2 hrs followed by IL-6 induction by Western blot analysis. The format is cell-based.
Conditions: not given
A digest of the protocol: (§3)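 Cells were serum-starved overnight and pretreated with compound for 2 h. They were then stimulated with IL-6. Lysates were immunoblotted for phospho-STAT3.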
Consider `O=C(C1=Cc2cc(Br)ccc2S1(=O)=O)N1CCCCC1`, for which the inhibition result is “Dose-dependent effect”.

The target is the same in the next test. Put plainly: Inhibition of IL-6-induced STAT3 phosphorylation in overnight starved human MCF7 cells at 2 to 6 uM preincubated for 2 hrs followed by IL-6 induction by Western blot analysis. The format is cell-based.
Conditions: not given
A digest of the protocol:
as §3
In the case of `O=C(C1=Cc2cc(Br)ccc2S1(=O)=O)N1CCCCC1`, the inhibition result was “Active”.
